Measured values from ChEMBL document CHEMBL1123812, “Pyrroloisoquinoline antidepressants. 2. In-depth exploration of structure-activity relationships” (J Med Chem, 1987).
Activity calls are given as the source filed them.

Key:
[1] = biological target: Serotonin 2 (5-HT2) receptor (Rattus norvegicus) (UniProt P30994+P08909+P14842); test: Binding affinity towards 5-hydroxytryptamine 2 receptor at 1.0 uM concentration; type: protein assay
Method in brief: (§1)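 Rat brain crude synaptic membranes in 20 mM NaHEPES pH 7.5. Ligands: α1 cortex […] 0.4 nM, nonspecific with (-)-NE 100 μM, 30 min at 25 °C. […] D2 striatum [3H]spiperone 0.05 nM with (+)-butaclamol 1 μM, 45 min at 37 °C. S1 cortex [3H]5-HT 1 nM plus glutathione and MgCl2, with 5-HT 10 μM, 20 min at 37 °C. […] Samples filtered on GF/B and counted.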

Mus musculus [2] = organism: Mus musculus; test: Antagonism of tetrabenazine (TBZ)-induced depression in mice measured for ptosis; type: functional
Method in brief: (§2)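 Nonfasted male Swiss Webster mice, 18–24 g, ten per dose level and in saline controls. Test compound given ip 30 min before tetrabenazine 32 mg/kg ip; dose expressed as free base. Motor activity and ptosis scored. Control response ≤90% corrected by Abbott's formula.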

Rattus norvegicus [3] = organism: Rattus norvegicus; test: Ability to inhibit the uptake of tritiated norepinephrine (NE) at 0.1 uM concentration; type: functional
Method in brief: (§3)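 Male Wistar rat brain synaptosomes (P2 fraction): hypothalamus for NE, striatum for DA, cerebral cortex for 5-HT. Buffer is Tris- or HEPES-buffered salt medium with glucose, ascorbate and nialamide, pH 7.4 at 37 °C. Preincubated 10 min at 37 °C with compound. Uptake started with [3H]NE 100–300 nM, [3H]DA 50–300 nM or [3H]5-HT 100–200 nM, incubated 3 min (DA) or 6–10 min (NE, 5-HT). Blanks held on ice. Filtered, counted by scintillation.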

Mus musculus [4] = organism: Mus musculus; test: Antagonism of tetrabenazine (TBZ)-induced depression measured in mice by motor activity; type: functional; method in brief: as §2
[5] = biological target: D(2) dopamine receptor (Rattus norvegicus) (UniProt P61169); test: Binding affinity towards dopamine receptor D2 at 1.0 uM concentration; method in brief: as §1
Mus musculus [6] = organism: Mus musculus; test: Gross behavioral effects ascertained in mice; W indicates weak stimulant or depressant activity of little significance.; type: functional, organism-based
Method in brief: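 Male Swiss Webster mice, 18–24 g, three per dose, given ip doses of 1, 3, 10, 30, 100 and 300 mg/kg. Observed for gross behavior and held for 4 days. Scored as weak (W), stimulant (S), depressant (D) or convulsant (C).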

[7] = biological target: Sodium-dependent serotonin transporter (Rattus norvegicus) (UniProt P31652); test: Inhibition of tritiated serotonin(5-HT) uptake at 0.1 uM concentration; type: functional; method in brief: as §3
[8] = biological target: Sodium-dependent dopamine transporter (Rattus norvegicus) (UniProt P23977); test: Inhibition of tritiated dopamine (DA) uptake at 0.1 uM concentration; type: functional; method in brief: as §3
[9] = biological target: T1, Adrenergic receptor alpha-1 (Rattus norvegicus, UniProt P15823+P23944+P43140); test: Binding affinity towards alpha-1 adrenergic receptor; type: protein assay
T1 sequence (P15823 whole entry): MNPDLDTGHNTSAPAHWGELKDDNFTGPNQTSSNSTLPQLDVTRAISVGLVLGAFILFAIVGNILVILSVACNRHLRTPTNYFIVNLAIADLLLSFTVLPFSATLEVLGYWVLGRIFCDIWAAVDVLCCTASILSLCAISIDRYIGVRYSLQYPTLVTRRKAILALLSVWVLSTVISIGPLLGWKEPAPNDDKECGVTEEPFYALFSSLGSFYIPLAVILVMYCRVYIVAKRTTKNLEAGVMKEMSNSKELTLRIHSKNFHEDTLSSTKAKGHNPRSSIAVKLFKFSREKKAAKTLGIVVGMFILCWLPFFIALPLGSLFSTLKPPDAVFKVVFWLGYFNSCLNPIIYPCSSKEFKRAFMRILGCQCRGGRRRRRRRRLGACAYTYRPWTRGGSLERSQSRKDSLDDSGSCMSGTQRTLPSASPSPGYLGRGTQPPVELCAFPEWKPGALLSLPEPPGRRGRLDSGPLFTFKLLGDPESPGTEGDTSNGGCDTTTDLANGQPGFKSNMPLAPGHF
T1 sequence (P23944 whole entry): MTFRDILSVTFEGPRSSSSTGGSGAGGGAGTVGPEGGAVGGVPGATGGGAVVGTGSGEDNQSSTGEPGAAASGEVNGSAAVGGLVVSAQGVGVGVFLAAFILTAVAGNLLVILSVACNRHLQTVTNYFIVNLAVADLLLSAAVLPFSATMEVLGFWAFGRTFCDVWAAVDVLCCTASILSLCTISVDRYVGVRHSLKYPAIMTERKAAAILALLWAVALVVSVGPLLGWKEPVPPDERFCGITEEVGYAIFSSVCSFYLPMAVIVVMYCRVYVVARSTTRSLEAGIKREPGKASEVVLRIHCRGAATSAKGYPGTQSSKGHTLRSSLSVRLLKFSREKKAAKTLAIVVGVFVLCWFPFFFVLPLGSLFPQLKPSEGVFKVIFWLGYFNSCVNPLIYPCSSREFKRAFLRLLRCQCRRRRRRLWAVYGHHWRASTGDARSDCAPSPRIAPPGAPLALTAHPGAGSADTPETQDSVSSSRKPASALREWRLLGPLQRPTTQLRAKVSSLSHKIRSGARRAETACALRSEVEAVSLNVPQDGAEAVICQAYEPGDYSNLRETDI
T1 sequence (P43140 whole entry): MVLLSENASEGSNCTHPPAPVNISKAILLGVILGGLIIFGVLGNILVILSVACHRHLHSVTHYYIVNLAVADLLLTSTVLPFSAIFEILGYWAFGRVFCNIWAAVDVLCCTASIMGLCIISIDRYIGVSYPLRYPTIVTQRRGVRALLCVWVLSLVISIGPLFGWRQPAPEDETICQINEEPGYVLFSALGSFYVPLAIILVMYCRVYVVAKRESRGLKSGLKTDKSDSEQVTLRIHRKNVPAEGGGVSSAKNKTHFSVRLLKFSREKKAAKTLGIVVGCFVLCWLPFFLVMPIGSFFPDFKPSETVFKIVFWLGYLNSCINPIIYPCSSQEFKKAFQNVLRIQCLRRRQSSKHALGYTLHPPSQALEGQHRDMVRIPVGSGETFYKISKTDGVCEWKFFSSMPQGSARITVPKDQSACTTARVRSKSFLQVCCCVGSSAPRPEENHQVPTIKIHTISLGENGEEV

[10] = biological target: Serotonin 2 (5-HT2) receptor (Rattus norvegicus, UniProt P30994+P08909+P14842); test: Binding affinity towards 5-hydroxytryptamine 2 receptor; type: protein assay
[11] = biological target: Serotonin 1 (5-HT1) receptor (Rattus norvegicus, UniProt P28564+P30940+P19327+P28565); test: Binding affinity towards serotonin S1 receptor; type: protein assay; method in brief: as §1
Rattus norvegicus [12] = organism: Rattus norvegicus; test: Ability to inhibit the uptake of tritiated dopamine (DA) 1 uM concentration; type: functional
Method in brief: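 Rat brain synaptosomal [3H]dopamine uptake: striatal P2 fraction, test compound at 1.00 μM. Preincubated at 37 °C, then 50–300 nM [3H]DA for 3 min. Blanks on ice. Filtration and scintillation counting; percent inhibition of control uptake.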

[13] = biological target: Norepinephrine transporter (Rattus norvegicus) (UniProt Q9WTR4); test: Ability to inhibit the uptake of [3H]norepinephrine (NE) 0.1 uM concentration at rat brain synaptosomes; type: functional, subcellular; method in brief: as §3
[14] = biological target: Sodium-dependent serotonin transporter (Rattus norvegicus) (UniProt P31652); test: Ability to inhibit the uptake of [3H]- serotonin(5-HT) 0.1 uM concentration at rat brain synaptosomes; type: functional, subcellular; method in brief: as §3
D(2) dopamine receptor = D(2) dopamine receptor (Rattus norvegicus, UniProt P61169); test: Binding affinity towards Dopamine receptor D2
[15] = biological target: Sodium-dependent dopamine transporter (Rattus norvegicus, UniProt P23977); test: Inhibition of the uptake of tritiated dopamine (DA) in rat synaptosomes; type: subcellular, Brain
[16] = biological target: Sodium-dependent dopamine transporter (Rattus norvegicus) (UniProt P23977); test: Ability to inhibit the uptake of [3H]dopamine (DA) 0.1 uM concentration at rat brain synaptosomes; type: functional, subcellular; method in brief: as §3
Mus musculus [17] = test: Ability to antagonise intraperitoneal dose; inactive (<10% antagonism) at 30 mgjkg is represented as I-30.; type: functional, organism-based; method in brief: as §2
[18] = biological target: Norepinephrine transporter (Rattus norvegicus, UniProt Q9WTR4); test: Inhibition of uptake of tritiated norepinephrine (NE) in rat synaptosomes; type: subcellular, Brain
[19] = biological target: Serotonin 1 (5-HT1) receptor (Rattus norvegicus) (UniProt P28564+P30940+P19327+P28565); test: Binding affinity towards serotonin S1 receptor at 1.0 uM; type: protein assay; method in brief: as §1

Sodium-dependent dopamine transporter, sequence (P23977 whole entry): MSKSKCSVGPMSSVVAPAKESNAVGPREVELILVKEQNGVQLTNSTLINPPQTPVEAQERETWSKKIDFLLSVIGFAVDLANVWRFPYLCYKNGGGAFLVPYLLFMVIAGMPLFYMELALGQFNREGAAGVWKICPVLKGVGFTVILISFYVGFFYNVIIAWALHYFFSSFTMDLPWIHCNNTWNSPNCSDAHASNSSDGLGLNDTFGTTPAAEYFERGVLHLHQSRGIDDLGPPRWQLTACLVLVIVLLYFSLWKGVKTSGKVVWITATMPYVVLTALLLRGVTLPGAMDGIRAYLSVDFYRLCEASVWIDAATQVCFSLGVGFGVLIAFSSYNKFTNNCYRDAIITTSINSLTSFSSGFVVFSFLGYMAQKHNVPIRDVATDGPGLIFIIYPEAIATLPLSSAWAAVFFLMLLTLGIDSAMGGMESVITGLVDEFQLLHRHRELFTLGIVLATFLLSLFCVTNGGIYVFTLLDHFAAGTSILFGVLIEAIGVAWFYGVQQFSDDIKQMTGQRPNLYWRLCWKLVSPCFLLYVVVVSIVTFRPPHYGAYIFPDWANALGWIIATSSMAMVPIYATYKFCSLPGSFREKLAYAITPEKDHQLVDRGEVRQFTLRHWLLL
Sodium-dependent serotonin transporter (Rattus norvegicus), sequence (P31652 whole entry): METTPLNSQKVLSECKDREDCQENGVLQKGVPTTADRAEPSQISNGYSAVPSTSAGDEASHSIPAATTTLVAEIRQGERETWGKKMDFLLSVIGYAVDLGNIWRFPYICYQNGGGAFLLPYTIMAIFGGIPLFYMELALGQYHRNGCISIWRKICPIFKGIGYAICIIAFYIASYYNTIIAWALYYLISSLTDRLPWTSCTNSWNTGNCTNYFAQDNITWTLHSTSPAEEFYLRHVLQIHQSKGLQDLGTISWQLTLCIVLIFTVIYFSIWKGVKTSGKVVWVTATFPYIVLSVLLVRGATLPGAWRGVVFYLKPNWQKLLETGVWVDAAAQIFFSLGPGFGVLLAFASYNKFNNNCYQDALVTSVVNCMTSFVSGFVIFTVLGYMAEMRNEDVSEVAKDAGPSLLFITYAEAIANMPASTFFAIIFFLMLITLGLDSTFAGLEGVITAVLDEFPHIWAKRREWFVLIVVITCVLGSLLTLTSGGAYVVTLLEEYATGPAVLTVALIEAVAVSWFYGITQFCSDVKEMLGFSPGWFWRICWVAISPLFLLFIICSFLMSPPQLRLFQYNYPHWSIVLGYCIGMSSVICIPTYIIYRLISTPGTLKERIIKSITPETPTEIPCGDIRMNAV
Norepinephrine transporter (Rattus norvegicus), sequence (Q9WTR4 as listed by the source): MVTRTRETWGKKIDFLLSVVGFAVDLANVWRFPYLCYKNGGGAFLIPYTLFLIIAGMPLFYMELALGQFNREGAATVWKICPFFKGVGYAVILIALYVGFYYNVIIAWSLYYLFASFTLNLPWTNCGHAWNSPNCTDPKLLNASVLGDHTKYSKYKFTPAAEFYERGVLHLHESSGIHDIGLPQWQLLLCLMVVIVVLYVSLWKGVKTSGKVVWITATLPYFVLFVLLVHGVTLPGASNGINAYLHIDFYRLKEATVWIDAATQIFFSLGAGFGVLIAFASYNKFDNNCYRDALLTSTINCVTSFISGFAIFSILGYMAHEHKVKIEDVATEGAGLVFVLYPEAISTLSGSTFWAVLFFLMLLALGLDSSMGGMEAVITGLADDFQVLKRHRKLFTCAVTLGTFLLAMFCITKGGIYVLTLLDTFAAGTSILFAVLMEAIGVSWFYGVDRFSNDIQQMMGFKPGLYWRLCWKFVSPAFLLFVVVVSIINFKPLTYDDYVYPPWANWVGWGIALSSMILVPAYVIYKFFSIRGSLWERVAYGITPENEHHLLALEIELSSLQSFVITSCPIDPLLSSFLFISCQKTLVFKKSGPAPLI
Serotonin 2 (5-HT2) receptor (Rattus norvegicus), sequence (P08909 whole entry, looked up): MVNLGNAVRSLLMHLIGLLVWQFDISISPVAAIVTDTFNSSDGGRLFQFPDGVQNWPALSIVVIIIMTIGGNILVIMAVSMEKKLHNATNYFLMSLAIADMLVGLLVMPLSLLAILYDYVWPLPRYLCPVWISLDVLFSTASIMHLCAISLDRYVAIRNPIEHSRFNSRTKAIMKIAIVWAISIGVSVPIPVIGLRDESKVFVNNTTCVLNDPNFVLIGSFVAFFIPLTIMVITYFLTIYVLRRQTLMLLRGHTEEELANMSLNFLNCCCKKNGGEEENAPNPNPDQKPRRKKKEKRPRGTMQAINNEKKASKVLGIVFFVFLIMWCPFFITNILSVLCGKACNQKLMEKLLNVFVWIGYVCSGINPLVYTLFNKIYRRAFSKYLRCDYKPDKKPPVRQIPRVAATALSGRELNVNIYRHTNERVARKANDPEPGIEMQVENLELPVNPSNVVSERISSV
Serotonin 2 (5-HT2) receptor (Rattus norvegicus), sequence (P14842 whole entry, looked up): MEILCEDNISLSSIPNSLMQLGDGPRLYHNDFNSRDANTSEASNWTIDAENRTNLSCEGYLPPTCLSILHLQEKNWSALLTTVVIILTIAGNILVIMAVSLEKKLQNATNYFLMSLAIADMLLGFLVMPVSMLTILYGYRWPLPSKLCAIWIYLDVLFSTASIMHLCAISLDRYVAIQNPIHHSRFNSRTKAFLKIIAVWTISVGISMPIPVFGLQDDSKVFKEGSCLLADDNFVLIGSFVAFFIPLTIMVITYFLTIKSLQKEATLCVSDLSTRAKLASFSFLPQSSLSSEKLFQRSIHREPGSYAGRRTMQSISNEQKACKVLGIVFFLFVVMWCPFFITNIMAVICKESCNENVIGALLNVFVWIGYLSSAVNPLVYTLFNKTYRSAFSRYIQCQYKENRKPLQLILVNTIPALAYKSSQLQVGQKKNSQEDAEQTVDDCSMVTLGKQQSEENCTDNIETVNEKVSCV
Serotonin 2 (5-HT2) receptor (Rattus norvegicus), sequence (P30994 whole entry, looked up): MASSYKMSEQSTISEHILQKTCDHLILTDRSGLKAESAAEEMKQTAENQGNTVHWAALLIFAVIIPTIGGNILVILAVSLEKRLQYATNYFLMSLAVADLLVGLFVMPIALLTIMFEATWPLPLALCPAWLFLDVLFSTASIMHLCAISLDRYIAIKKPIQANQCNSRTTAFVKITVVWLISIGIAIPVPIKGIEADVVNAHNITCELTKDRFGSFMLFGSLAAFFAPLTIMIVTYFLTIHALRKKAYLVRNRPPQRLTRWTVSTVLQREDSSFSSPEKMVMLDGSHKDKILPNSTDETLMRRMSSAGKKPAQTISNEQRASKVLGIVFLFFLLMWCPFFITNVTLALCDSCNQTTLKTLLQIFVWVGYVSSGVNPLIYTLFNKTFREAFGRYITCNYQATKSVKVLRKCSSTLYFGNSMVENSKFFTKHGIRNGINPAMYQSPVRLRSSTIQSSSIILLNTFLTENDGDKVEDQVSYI
Sodium-dependent dopamine transporter (Rattus norvegicus), sequence (P23977 whole entry): as the sequence (P23977 whole entry) above
D(2) dopamine receptor (Rattus norvegicus), sequence (P61169 whole entry): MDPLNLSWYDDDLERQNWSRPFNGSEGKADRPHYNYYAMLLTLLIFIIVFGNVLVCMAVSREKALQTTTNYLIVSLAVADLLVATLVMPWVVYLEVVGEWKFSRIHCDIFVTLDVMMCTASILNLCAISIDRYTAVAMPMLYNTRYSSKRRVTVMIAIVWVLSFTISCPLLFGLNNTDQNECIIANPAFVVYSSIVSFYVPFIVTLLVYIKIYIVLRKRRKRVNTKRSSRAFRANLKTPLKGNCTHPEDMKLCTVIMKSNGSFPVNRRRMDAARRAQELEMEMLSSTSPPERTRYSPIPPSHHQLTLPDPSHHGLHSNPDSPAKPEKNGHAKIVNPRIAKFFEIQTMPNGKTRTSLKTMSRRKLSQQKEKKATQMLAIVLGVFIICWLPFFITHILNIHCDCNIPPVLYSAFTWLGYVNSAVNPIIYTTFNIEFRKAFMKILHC
Norepinephrine transporter, sequence (Q9WTR4 whole entry): as the sequence (Q9WTR4 as listed by the source) above
D(2) dopamine receptor, sequence (P61169 whole entry): as the sequence (P61169 whole entry) above

| Compound | Ki [9] [nM] | Ki [10] [nM] | Ki [11] [nM] | inhibition [13] [%] | inhibition [14] [%] | Ki [15] [nM] | ED50 (Mus musculus [2]; Mus musculus, read-out: ED50) [mg/kg] | ED50 (Mus musculus [4]; Mus musculus, read-out: ED50) [mg/kg] | behavior (Mus musculus [6]) | also measured |
| --- | --- | --- | --- | --- | --- | --- | --- | --- | --- | --- |
| CSc1ccc([C@@H]2CN3CCC[C@@H]3c3ccccc32)cc1 (stereo in doubt; 48b) | 314 | 208 | 1030 | – | – | – | 0.3 | > 30 | – | – |
| Br.c1ccc([C@H]2Cc3ccccc3[C@@H]3CCCN23)cc1 | – | – | – | 11 | -9 | – | ~3 | ~30 | Weak | Inhibition (Rattus norvegicus [12]): 36% |
| Br.C[C@@]1(c2ccccc2)CN2CCC[C@H]2c2ccccc21 | – | – | – | 19 | 14 | – | 16.2 | 22.5 | Weak | Inhibition (Rattus norvegicus [12]): 50% |
| FC(F)(F)c1cccc([C@@H]2CN3CCC[C@H]3c3ccccc32)c1 | 86 | 29 | – | 23 | 9 | – | – | – | Partial stimulant | inhibition [16]: 8%; ED50 (Mus musculus [17]): inactive |
| Br.COc1cc([C@@H]2CN3CCC[C@@H]3c3ccccc32)cc(OC)c1OC | 29 | – | – | – | – | ~2000 | 2.5 | > 60 | Partial stimulant | inhibition [1]: 2%; Ki [18]: 164 nM; inhibition [5]: 17%; inhibition [19]: 31% |

Further lines, with some results ahead:

| Ki [9] [nM] | Ki [10] [nM] | Ki [11] [nM] | inhibition [13] [%] | inhibition [14] [%] | Ki [15] [nM] | Compound | ED50 (Mus musculus [2]; Mus musculus, read-out: ED50) [mg/kg] | ED50 (Mus musculus [4]; Mus musculus, read-out: ED50) [mg/kg] | behavior (Mus musculus [6]) | also measured |
| --- | --- | --- | --- | --- | --- | --- | --- | --- | --- | --- |
| 41 | – | – | – | – | – | Br.Clc1ccccc1[C@@H]1CN2CCC[C@H]2c2ccccc21 | 2.5 | > 30 | Partial stimulant | inhibition [1]: 10%; Inhibition (Rattus norvegicus [3]): 41%; inhibition [5]: 54%; inhibition [7]: 19%; inhibition [8]: 9% |
| 163 | – | 1680 | – | – | 35.9 | Br.Clc1ccccc1[C@@H]1CN2CCC[C@@H]2c2ccccc21 (stereo in doubt; 24b) | – | – | – | ED50 (Mus musculus [2]): 0.44 mg/kg; ED50 (Mus musculus [4]): 1.6 mg/kg; Ki (D(2) dopamine receptor): 415 nM |
| 150 | – | 9200 | – | – | 17.5 | Br.Clc1ccccc1[C@@H]1CN2CCC[C@@H]2c2ccccc21 (stereo in doubt; (+)-24b) | – | – | – | – |
| 213 | 939 | 775 | – | – | – | CSc1ccc([C@@H]2CN3CCC[C@@H]3c3ccccc32)cc1 (stereo in doubt; (-)-48b) | – | – | – | – |
